In brackets after ≈: the same amount, converted by molar mass. Activity calls are given as the source filed them. No cut-off for these calls is given here.
How the values were obtained:
[1] = system: Staphylococcus aureus; experiment: Antibacterial activity against Staphylococcus aureus MB2865 assessed as growth inhibition; type: functional
Method in brief: (§1)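 MIC (µg/mL) by in vitro growth inhibition in an assay system at pH 7.4. Tetracycline was run routinely to check medium, incubation conditions and inoculum virility.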

[2] = system: Bordetella bronchiseptica; experiment: Antibacterial activity against Bordetella bronchiseptica MB905 assessed as growth inhibition; type: functional; method in brief: as §1
[3] = system: Bacillus subtilis; experiment: Antibacterial activity against Bacillus subtilis MB964 assessed as growth inhibition; type: functional; method in brief: as §1
[4] = system: Corynebacterium pseudodiphtheriticum; experiment: Antibacterial activity against Corynebacterium pseudodiphtheriticum assessed as growth inhibition at 2 to 8 ug/mL; type: functional, organism-based
[5] = system: Pasteurella multocida; experiment: Antibacterial activity against Pasteurella multocida MB7 assessed as growth inhibition at 2 to 8 ug/mL; type: functional, organism-based
[6] = system: Pseudomonas aeruginosa; experiment: Antibacterial activity against Pseudomonas aeruginosa MB418 assessed as growth inhibition; type: functional; method in brief: as §1
[7] = system: Staphylococcus aureus; experiment: Antibacterial activity against Staphylococcus aureus MB108 assessed as growth inhibition; type: functional; method in brief: as §1
[8] = system: Pseudomonas aeruginosa; experiment: Antibacterial activity against Pseudomonas aeruginosa MB2245 assessed as growth inhibition; type: functional; method in brief: as §1
[9] = system: Proteus vulgaris; experiment: Antibacterial activity against Proteus vulgaris MB838 assessed as growth inhibition at 200 ug/mL; type: functional, organism-based
[10] = system: Salmonella; experiment: Antibacterial activity against Salmonella schottmuelleri MB2837 assessed as growth inhibition; type: functional; method in brief: as §1
[11] = system: Escherichia coli; experiment: Antibacterial activity against Escherichia coli MB2884 assessed as growth inhibition; type: functional; method in brief: as §1
[12] = system: Streptococcus pyogenes; experiment: Antibacterial activity against Streptococcus pyogenes assessed as growth inhibition at 2 to 8 ug/mL; type: functional, organism-based
[13] = system: Bordetella bronchiseptica; experiment: Antibacterial activity against Bordetella bronchiseptica MB3551 assessed as growth inhibition; type: functional; method in brief: as §1
[14] = system: Klebsiella aerogenes; experiment: Antibacterial activity against Klebsiella aerogenes MB1503 assessed as growth inhibition; type: functional; method in brief: as §1

Structure (SMILES) | MIC [1] [µg/mL] | MIC [2] [µg/mL] | MIC [3] [µg/mL] | growth inhibition (GI) [4] | growth inhibition (GI) [5] | MIC [6] [µg/mL] | MIC [7] [µg/mL] | MIC [8] [µg/mL] | growth inhibition (GI) [9] | MIC [10] [µg/mL] | MIC [11] [µg/mL] | growth inhibition (GI) [12] | MIC [13] [µg/mL] | MIC [14] [µg/mL]
CC(C)c1ccc(CCC(CCc2ccc(C(C)C)cc2)NCCCNCCCN)cc1.Cl | 8 | 4 | 4 | inactive | Active | 10 | 8 | 10 | inactive | 4 | 8 | Active | 4 | 
CC(C)(C)c1ccc(CCC(CCc2ccc(C(C)(C)C)cc2)NCCCNCCCN)cc1.Cl | 15 | 4 | 2 | inactive | Active | 8 | 6 | 15 | inactive | 4 | 6 | Active | 4 | 15
CC1(C)C2CCC(C2)C1CCC(CCC1C2CCC(C2)C1(C)C)NCCNCCNCCN.Cl (centres undefined) | 30 | 4 | 4 | inactive | Active | 50 | 4 | 30 | inactive | 4 | 8 | Active | 10 | 8
Cl.NCCCNCCCNC(CCC1CCCC1)CCC1CCCC1 | 15 | 4 | 6 | inactive | Active | 60 | 20 | 30 | inactive | 8 | 30 | Active | 4 | 15
CC1(C)C2CCC(C2)C1CCC(CCC1C2CCC(C2)C1(C)C)NCCNCCN.Cl (centres undefined) | 6 | 4 | 6 | inactive | Active | 200 | 6 | > 200 | inactive | 50 | 4 | Active | 4 | 10
CC1(C)C2CCC(C2)C1CCC(CCC1C2CCC(C2)C1(C)C)NCCNCCCNCCN.Cl (centres undefined) | 6 | 8 | 6 | inactive | Active | 30 | 6 | 15 | inactive | 6 | 8 | Active | 6 | 10
Cl.NCCCNCCCNC(CCc1ccc2ccccc2c1)CCc1ccc2ccccc2c1 | 8 | 4 | 8 | inactive | Active | 40 | 6 | 100 | inactive | 8 | 15 | Active | 4 | 20
CC(C)(C)c1ccc(CCCC(CCCc2ccc(C(C)(C)C)cc2)NCCNCCNCCN)cc1.Cl | 30 | 8 | 15 | inactive | Active | 100 | 20 | 100 | inactive | 8 | 60 | Active | 60 | 50
CN(C)[C@@H]1C(O)=C(C(N)=O)C(=O)[C@@]2(O)C(O)=C3C(=O)c4c(O)cccc4[C@@](C)(O)[C@H]3C[C@@H]12 [TETRACYCLINE] | 2 (≈ 4.5 µM) | 2 (≈ 4.5 µM) | 2 (≈ 4.5 µM) | inactive | Active | 20 (≈ 45 µM) | 2 (≈ 4.5 µM) | 30 (≈ 67.5 µM) | inactive | 2 (≈ 4.5 µM) | 30 (≈ 67.5 µM) | Active | 2 (≈ 4.5 µM) | 2 (≈ 4.5 µM)
CC(C)c1ccc(CCC(CCc2ccc(C(C)C)cc2)NCCNCCNCCN)cc1.Cl | 30 | 8 | 6 | inactive | Active | 40 | 6 | 60 | inactive | 4 | 30 | Active | 15 | 40

From ChEMBL document CHEMBL3243989, “Antibacterial N-[omega, omega'-bis(alicyclic and aryl)-sec-alkyl]poly(methylene)triamine and -tetramine hydrochloride salts” (J Med Chem, 1979)
